Screening data (PubChem BioAssay)
NPY1 pot ag: potentiates or activates human NPY-Y1 receptor; NPY-Y1 expressing cells, potentiator/agonist activation; P25929; 0.37% of 220,000 active; activation, % at 3.6 µM; in the data active = activation above about 33%, passing the limit was not always enough;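 note: cells stimulated with NPY at EC10 then isoproterenol at EC100; 0% = low agonist plus stimulus and 100% = saturating agonist plus stimulus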
NPY2 pot ag: potentiators or agonists of human neuropeptide Y receptor Y2 | P49146 | activation, % at 3.6 µM | cells expressing NPY-Y2, potentiator/agonist read-out | 0.45% of 220,000 active; in the data active = activation above about 27%;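 note: cells stimulated with NPY near EC25 plus isoproterenol at EC100; 0% = vehicle plus submaximal agonist and 100% = vehicle plus saturating agonist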
Target sequence (P49146 whole entry, looked up): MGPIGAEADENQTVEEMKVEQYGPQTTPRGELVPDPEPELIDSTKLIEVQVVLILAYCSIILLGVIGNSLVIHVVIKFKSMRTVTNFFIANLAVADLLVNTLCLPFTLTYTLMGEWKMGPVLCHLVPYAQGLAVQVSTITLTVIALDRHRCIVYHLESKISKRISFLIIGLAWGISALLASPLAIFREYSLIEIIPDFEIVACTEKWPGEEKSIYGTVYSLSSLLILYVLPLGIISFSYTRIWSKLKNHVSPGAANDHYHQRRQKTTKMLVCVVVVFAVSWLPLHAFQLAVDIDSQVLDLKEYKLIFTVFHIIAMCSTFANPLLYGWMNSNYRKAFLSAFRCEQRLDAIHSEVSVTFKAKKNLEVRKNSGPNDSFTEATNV
EP2 modulator: modulates human prostaglandin E2 receptor EP2 signaling; 0.83% of 260,000 active; AID 940; induction, % at 25 µM; EP2-expressing cells, cAMP HTRF FRET, PGE2 co-stimulation; P43116;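 active = compounds whose cAMP rise, as percent of the full-agonist control response, exceeds 60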;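 note: rat C6 glioma line stably carrying human EP2 under a CMV promoter; the protocol text gives 20 µM as final concentration; 100% = response of wells given 1 µM PGE2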
Target sequence (P43116 whole entry, looked up): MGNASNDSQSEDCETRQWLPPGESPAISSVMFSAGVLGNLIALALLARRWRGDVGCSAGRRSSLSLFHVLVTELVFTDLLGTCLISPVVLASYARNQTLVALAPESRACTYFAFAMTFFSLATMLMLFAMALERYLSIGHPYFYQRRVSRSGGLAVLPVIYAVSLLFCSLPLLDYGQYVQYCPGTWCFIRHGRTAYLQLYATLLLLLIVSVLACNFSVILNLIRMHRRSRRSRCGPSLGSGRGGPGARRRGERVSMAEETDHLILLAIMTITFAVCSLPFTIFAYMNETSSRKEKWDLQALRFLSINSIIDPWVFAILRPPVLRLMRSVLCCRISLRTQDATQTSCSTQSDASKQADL
PGE2 EP2 inh: blocks the human prostaglandin E2 receptor EP2; 0.52% of 260,000 active; inhibition, % at 25 µM; P43116; C6 glioma cells expressing human EP2, cAMP TR-FRET; cells stimulated with saturating PGE2;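 active = percent inhibition above 40 after rounding to a whole number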;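 note: rat C6 glioma host cells with rolipram phosphodiesterase inhibitor present; the protocol text gives 20 µM as final concentration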
NPY-Y1 antag: antagonists of human neuropeptide Y receptor Y1 | P25929 | HEK293-CNG Y1 cells, membrane potential fluorescence; NPY at EC95, then isoproterenol | inhibition, % at 3.6 µM | 1% of 200,000 active;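 active = inhibition above the campaign mean inhibition of all tested compounds plus 3 SD, cut at about 20% in these data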;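 note: 0% = DMSO wells given NPY plus isoproterenol and 100% = isoproterenol alone without NPY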
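System: HEK293 cells with Y1 receptor plus CNG channel / Probe or stimulus: NPY 25 nM then isoproterenol 1 µM plus Ro 20-1724 25 µM / Compound: one concentration, 3.6 µM, in 0.4% DMSO / Schedule: compound incubation 1 h at room temperature, readout 45 min post-stimulation / Measured by: membrane potential fluorescence / Read-out: % inhibition of NPY effect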
NPY Y2 blocker: antagonists of human neuropeptide Y receptor Y2 | P49146 | NPY-Y2 expressing cells, antagonist mode | AID 793 | 0.99% of 140,000 active | inhibition, % at 2.7 µM; in the data active = inhibition above about 17%;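 note: 0% = vehicle with agonist challenge and 100% = reference antagonist with challenge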
EP2 cAMP induct: human EP2 receptor cAMP induction, negative in counter-screens | shares compounds with EP2 modulator | C6 glioma EP2 cells, cAMP HTRF induction; plus low (about EC15) PGE2 agonist | calls only at 20 µM (by protocol) | 47% of 1,300 active;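 active = cAMP induction above 50% in the main assay while under 30% in all four parallel counter assays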;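 note: rat C6 glioma cells stably expressing human EP2 receptor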
The depositor's hits bear a star; i = inactive; nt = no result given; + = active, no number. A selection: hits, their analogues and other compounds. The true share with any hit is near 2.8%.

SMILES	NPY1 pot ag	NPY2 pot ag	EP2 modulator	PGE2 EP2 inh	NPY-Y1 antag	NPY Y2 blocker	EP2 cAMP induct
CCC1=C/C(=C/c2sc3ccccc3[n+]2CC)CC(C)(C)C1	-3.9	17.8	-13.3	2.8	6.3	nt	nt
COC(=O)c1c(NC(=O)Cc2cccs2)sc2c1CCC(C)C2 (stereo not drawn)	-17.2	0.4	50.8	22.1	2.0	0.8	i
O=c1c2c(n3nnnc3n1-c1ccccc1)-c1ccccc1CC21CCCC1	-2.8	8.7	73.1*	20.4	5.7	-3.1	+
COc1ccc(NC(=S)N2CCC(C(O)(c3ccccc3)c3ccccc3)CC2)cc1	-7.3	-26.5	-4.0	6.7	1.6	1.2	nt
O=C(OCc1ccc(Cl)cc1)c1cccnc1Cl	8.1	-3.2	-34.0	12.5	2.1	nt	nt
COCCNC(=O)C(=O)NCc1cccnc1	nt	nt	-17.1	10.8	nt	nt	nt
CCCCc1n[nH]c(=S)n1Cc1ccc(Cl)cc1	9.0	4.1	51.9	5.7	-2.2	nt	i
CC(=O)OCC(=O)[C@@]12OC(C)(C)O[C@@H]1C[C@H]1[C@H]3CC=C4C[C@@H](O)CC[C@]4(C)[C@@H]3CC[C@@]12C	nt	nt	52.3	39.7*	nt	nt	i
COCCn1nnnc1C(c1ccccc1)N1CCc2ccccc2C1 (stereo not drawn)	nt	nt	-23.3	5.7	nt	nt	nt
CC1Cc2nc(SCC(N)=O)n(Cc3ccccc3)c(=O)c2S1 (stereo not drawn)	nt	nt	28.5	12.1	nt	nt	nt
Cc1[nH]c2ccccc2c1/C=N/NS(=O)(=O)c1ccccc1	5.8	22.7	-43.7	7.1	-3.5	nt	nt
CCOC(=O)c1cnc(SC)nc1Nc1cccc(F)c1	-8.9	0.0	54.1	6.4	5.1	3.0	nt
CC(C)c1nc(SCc2c(F)cccc2Cl)c2c(=O)n(C)c(=O)n(C)c2n1	2.1	-3.0	80.1*	10.5	-0.6	1.0	+
Cc1cc(-c2cnc(C)nc2C2CCCN(CC(=O)NCc3cccs3)C2)on1 (stereo not drawn)	nt	nt	-4.5	nt	nt	nt	nt
Cc1cccnc1N(C(=O)Nc1cccc(Cl)c1)C1=NCC(C)(C)S1	10.9	-11.3	70.2*	2.6	-7.0	-1.1	+
COc1ccccc1/C=C/C(=O)OCC(=O)Nc1ccccc1Sc1ccccc1	-34.9	-15.4	71.5*	8.1	2.0	13.1	+
CCOC(=O)c1c(C)[nH]c(C=O)c1Cc1cccc(Cl)c1	-12.2	-11.8	68.9*	6.7	1.0	9.6	i
O=C1NC2=C(C(=O)N(CC3CCCO3)C2)C(c2ccc(F)c(F)c2)N1 (stereo not drawn)	nt	nt	-15.6	9.4	nt	nt	nt
O=C(c1ccc(Cl)cc1)c1oc2ccccc2c1CS(=O)(=O)c1ccccc1	-11.4	-9.5	79.7*	2.8	2.4	4.4	+
CCOc1ccc(-c2c(=O)n(OCc3ccccc3Br)c3ccccc3[n+]2[O-])c(OCC)c1	14.7	0.5	33.3	18.0	0.4	nt	nt
O=C(COC(=O)/C=C/c1cccc(F)c1)Nc1ccccc1-c1ccccc1	15.6	6.3	-4.9	4.3	9.4	16.1	nt
Cc1cc2c(cc1C)NC(c1ccccc1O)C1=C(CC(C)(C)CC1=O)N2 (stereo not drawn)	nt	nt	-14.5	12.2	nt	nt	nt
CCOC(=O)Cn1nc(-c2ccc(C)cc2)c2ccccc2c1=O	5.0	-7.0	40.0	8.3	3.3	nt	nt
Cc1cc(C)cc(OC2CCCCC2NS(=O)(=O)c2ccccc2)c1 (stereo not drawn)	-7.7	4.7	65.2*	7.9	-1.5	2.5	+
CC(SCCc1ccccn1)C(=O)O (stereo not drawn)	9.2	-5.0	19.6	9.0	-5.6	1.1	nt
SMILES	NPY1 pot ag	NPY2 pot ag	EP2 modulator	PGE2 EP2 inh	NPY-Y1 antag	NPY Y2 blocker	EP2 cAMP induct
Cc1ccc(S(=O)(=O)c2c(C)nn(-c3ccccc3)c2OC(=O)c2ccco2)cc1	-23.8	-16.9	66.8*	11.0	3.8	5.7	i
Cc1cccc(C(=O)Nc2cccc(OCC(=O)O)c2)c1	-4.8	-44.8	94.9*	0.9	8.9	nt	+
COc1ccc(C2=NN(C(=O)c3cccs3)C(O)(C(F)(F)F)C2)cc1 (stereo not drawn)	-10.9	-10.6	97.8*	2.9	5.3	nt	+
COc1ccc2cc(C#N)c(NC(C)C)nc2c1	-20.3	1.6	5.4	11.6	1.1	2.3	nt
Cc1ncc(CN2CCC(O)(c3ccccc3F)CC2)cn1	nt	nt	-46.8	5.4	nt	nt	nt
COc1ccc(C2(NCc3cn(CCCO)c4ccccc34)CC2)cc1	nt	nt	-93.7	9.7	nt	nt	nt
CCC(=O)N1CCN(c2nc(-c3ccccc3)c3c(c2C#N)CCCC3)CC1	1.6	-16.0	80.9*	13.5	6.2	9.1	i
CCCNS(=O)(=O)c1ccc(C)c(-c2nnc3c4ccccc4c(C)nn23)c1	nt	nt	18.6	6.8	nt	nt	nt
Cc1cc2ccc(C)c(C)c2nc1SCC(=O)c1cccs1	-33.9	-12.5	14.4	7.8	5.5	4.7	nt
O=C(Nc1cccc2cccnc12)c1ccc(Br)o1	-50.0	-19.5	68.8*	6.9	15.6	10.3	i
COc1cccc(NC(=O)CN(C)C(=O)COc2ccc3ccccc3c2)c1	-19.5	-6.5	-4.5	7.3	16.1	9.6	nt
COc1ccccc1C1(NC(=O)CCn2cncn2)CCCC1	nt	nt	-4.0	10.6	nt	nt	nt
C=CCc1cc(C=O)cc(OC)c1OCc1c(Cl)cccc1Cl	-15.1	-0.1	91.7*	8.1	-0.9	1.2	+
O=c1[nH]c(N2CCCC2)nc2c1CCN(Cc1ccc(-c3ccccc3)cc1)C2	nt	nt	-4.5	9.1	nt	nt	nt
COC(=O)c1c(NC(=O)c2cccs2)sc(C(=O)Nc2ccccc2F)c1C	nt	nt	-20.3	7.2	nt	nt	nt
CCOC(=O)c1c(N)nn(C(=O)C(C)(C)C)c1-c1ccccc1	8.7	-7.0	78.0*	2.9	1.5	1.0	+
Cc1cc(SCC(=O)Nc2cccnc2Cl)nc2ccccc12	-17.1	-5.3	66.7*	4.4	12.4	nt	i
Cc1ccc(-c2nc(P(=O)(c3ccccc3)c3ccccc3)c(N3CCOCC3)o2)cc1	8.9	-5.0	64.9*	10.0	0.6	4.1	i
CC(=O)Nc1nnc(CCN2CCCCC2)s1	16.2	12.0	72.0*	5.4	-6.8	-1.3	i
O=C(N=C1SCC(=O)N1c1ccccc1Cl)c1ccccc1	10.0	-7.1	67.2*	6.5	-2.5	nt	i
COc1cccc(-c2nnc3sc(-c4ccccc4)nn23)c1	2.0	0.5	23.7	2.0	10.5	7.3	nt
Cc1nc2c(c(=O)[nH]1)CCN(Cc1ccc3c(c1)CCCN3C)C2	nt	nt	-6.4	11.7	nt	nt	nt
O=C(O)[C@@H]1[C@H](C(=O)O)[C@@H](C(=O)O)C[C@H]1C(=O)O	nt	nt	60.7*	12.7	nt	nt	i
